A selection: hits, their analogues and other compounds. The true share with any hit is near 2.7%.
MC4R antag cAMP: human MC4R antagonism in cAMP assay; MC4R-expressing cells, MTII-stimulated cAMP, LANCE TR-FRET; inhibition, % at 6.5 µM; 360,000 tested, 0.48% active; AID 540295;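 active = inhibition above its plate's cutoff, the mean of tested wells on that plate plus 3 SD, cut at about 29% in these data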;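 note: 0% = Melanotan II alone and 100% = Melanotan II plus saturating MCL0020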
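Material – human MC4R-expressing U2OS cells · Repeats – no replicates · Detection – TR-FRET with Eu-cAMP and labeled anti-cAMP, 671 nm · Times – compound 30 min, challenge 1 h, detection 1 h · Compound – single nominal compound dose of 6.5 µM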
NR1D1 modulator: Rev-erb alpha (human) modulation; Rev-erbα–FITC-DNA binding, fluorescence polarization, 90 min; activity, % at 10 µM; 370,000 tested, 0.79% active;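 active = activity above about 14%, limit read from the data; passing the limit was not always enough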;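 note: 0% = DMSO wells with 35 nM protein and 100% = DMSO wells with 750 nM protein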
Target sequence (P20393 whole entry, looked up): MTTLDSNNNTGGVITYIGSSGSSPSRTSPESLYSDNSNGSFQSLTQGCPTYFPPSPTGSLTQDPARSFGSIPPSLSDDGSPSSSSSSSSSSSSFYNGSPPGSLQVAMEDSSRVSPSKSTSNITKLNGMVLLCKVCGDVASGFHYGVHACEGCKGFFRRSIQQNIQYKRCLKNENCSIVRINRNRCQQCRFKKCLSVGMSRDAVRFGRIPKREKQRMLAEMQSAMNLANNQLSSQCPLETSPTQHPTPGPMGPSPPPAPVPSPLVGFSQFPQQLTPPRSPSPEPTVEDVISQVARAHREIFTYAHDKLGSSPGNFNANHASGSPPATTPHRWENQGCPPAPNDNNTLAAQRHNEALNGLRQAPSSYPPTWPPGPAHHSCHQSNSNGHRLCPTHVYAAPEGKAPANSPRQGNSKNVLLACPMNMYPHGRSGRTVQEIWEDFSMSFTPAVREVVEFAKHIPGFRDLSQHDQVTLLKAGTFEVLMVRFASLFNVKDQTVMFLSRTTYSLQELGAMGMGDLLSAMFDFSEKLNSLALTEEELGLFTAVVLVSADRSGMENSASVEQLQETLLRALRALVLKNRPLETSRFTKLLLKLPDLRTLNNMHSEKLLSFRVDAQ
MC4R ag barr: activates human MC4R beta-arrestin recruitment; P32245; U2OS MC4R beta-arrestin complementation, luminescence; percent of melanotan II response, DMSO zero; activation, % at 8.9 µM; 360,000 tested, 0.98% active; AID 540308;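 active = activation above a per-plate cutoff, the mean activation of sample wells on that plate plus 3 SD, cut at about 8% in these data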
NR2E3 ag-1: NR2E3 (human) agonism. inhibition of corepressor binding, % at 4.78 µM. 320,000 tested, 0.12% active. AID 2300. GST-NR2E3/biotin-RetCOR TR-FRET, 1536-well. Q9Y5X4;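 active = percent inhibition above the cutoff of mean plus 3 SD of all tested compounds, set per screening campaign, cut at about 20% in these data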;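 note: 0% = DMSO wells and 100% = biotin wells as full block of FRET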
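System: GST-NR2E3 and biotin-RetCOR proteins; probe or stimulus: 7 nM biotin-RetCOR; doses: compound at 4.8 µM, single dose; schedule: Compound–protein incubation for 5 h at 4 °C; detection: time-resolved FRET; read-out: percent inhibition; controls: biotin wells as high control, 0.6% DMSO wells as low control; format: 1536-well plates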
NR2E3 ag-2: agonists of human NR2E3 nuclear receptor; Q9Y5X4; CHO-S Gal4-NCOR/VP16-NR2E3 two-hybrid, luciferase; inhibition of corepressor binding, % at 3.98 µM; 360,000 tested, 0.35% active; AID 602229;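 active = inhibition above the mean of all tested compounds plus 3 SD, cut at about 70% in these data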;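 note: 0% = DMSO with NR2E3 transfected cells and 100% = cells lacking NR2E3 construct; higher means lower luciferase signal from less NR2E3 corepressor binding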
PG9 Ab binder: small molecules binding HIV-1 gp120 antibody PG9; TR-FRET gp120-PG9 antibody binding; inhibition, % at 6.7 µM; 360,000 tested, 0.43% active; in the data active = inhibition above about 8.5%
NR2E3 ag confirm: NR2E3 agonism confirmed in two-hybrid assay | shares compounds with NR2E3 ag-2 | 2,300 tested, 51% active | inhibition, % at 3.98 µM | CHO-S mammalian two-hybrid NR2E3-NCOR, luciferase luminescence;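 active = average inhibition above a cutoff equal to the mean inhibition of all tested compounds plus one SD, cut at about 70% in these data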;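 note: 0% = DMSO in NR2E3 cells and 100% = DMSO in cells lacking NR2E3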
GAL4-VP16 luc: GAL4-VP16 reporter inhibition in NR2E3 agonist counterscreen. 2,300 tested, 29% active. inhibition, % at 3.98 µM. CHO-S GAL4-VP16 luciferase reporter, luminescence. shares compounds with NR2E3 ag-2;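 active = mean inhibition above a cutoff equal to the average over all tested compounds plus one standard deviation, cut at about 70% in these data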;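 note: luciferase from a UAS reporter driven by GAL4-VP16 transactivation; 0% = DMSO with VP16-transfected cells and 100% = DMSO with cells lacking VP16; higher means less reporter light so more repression of VP16 activity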
* marks the source's active call; other numbers are inactive results; x = no result shown.

SMILES	MC4R antag cAMP	NR1D1 modulator	MC4R ag barr	NR2E3 ag-1	NR2E3 ag-2	PG9 Ab binder	NR2E3 ag confirm	GAL4-VP16 luc
CC(=O)Nc1ccc(NC(=O)Cn2nc([N+](=O)[O-])c(Br)c2C)cc1	19	-9	-1	-1	-18	1	x	x
CN(C)c1ccc(/C=C/c2ccc3ccccc3[n+]2C)cc1	-53	-9	-6	-28	52	-58	87*	52
CN(C)c1ncnc2c1ccn2C1OC(CO)C(O)C1O (centres undefined)	-4	4	-1	x	70	1	72*	29
COC(=O)c1ccc(N2C(=O)CC(N3CCN(c4ccccc4)CC3)C2=O)cc1 (centres undefined)	8	13	0	1	-6	1	x	x
Cc1cc(NC(=O)CCC(=O)N(CC(=O)NC2CCCC2)c2cccc(F)c2)no1	23	-3	1	-3	-2	-2	x	x
CC(c1ccccc1)c1nnc(N)s1 (centres undefined)	5	5	-2	3	59	2	10	9
CCCN(CCC)c1nc(-c2ccccn2)nc2ccccc12	18	-4	-4	x	104*	-1	99*	85*
COc1cc(OC)cc(C(=O)NNC(=O)C2CSC3(C)CCC(=O)N23)c1 (centres undefined)	2	-7	-2	2	7	1	x	x
CNc1nc(-c2ccc(S(=O)(=O)N3CCCCC3)cc2)cs1	12	6	0	7	54	1	-27	-7
Cc1ccc2nc(-c3ccccn3)c(Nc3ccccc3C)n2c1	6	-4	0	-5	94*	0	34	-39
Nc1ncnc2c(C3OC(CO)C(O)C3O)c[nH]c12 (centres undefined)	-7	-2	0	x	103*	-1	101*	99*
O=C(NCC(c1ccco1)N1CCCC1)c1ccc(Cl)c(S(=O)(=O)N2CCc3ccccc32)c1 (centres undefined)	6	-7	0	1	61	-2	50	50
CCC(C)c1ccc(C(C)NC(=S)NC2CCCCC2)cc1 (centres undefined)	6	5	1	-1	85*	-3	57	48
Cc1nc(NC(=O)c2c(-c3ccccc3Cl)noc2C)sc1C	8	5	-2	-2	79*	-2	80*	18
COc1ccc(-c2cn3c(C)c(C(=O)Nc4ccncc4)sc3n2)cc1	-1	-1	-1	-5	15	-2	x	x
Cc1nc(SCC(=O)Nc2nc3ccccc3s2)c(C#N)c(C)c1C	9	1	-1	0	93*	-2	84*	81*
CC(C)(C)C(=O)Nc1cc2nn(-c3ccccc3)nc2cc1Cl	6	1	2	x	92*	1	75*	55
Cc1nc2ccc(NS(=O)(=O)c3ccccc3F)cc2s1	4	-2	-1	-1	32	1	x	x
O=C(CSc1nnc(SCc2ccc(Cl)cc2)s1)N1CCN(C(=O)c2ccco2)CC1	7	5	-1	2	-7	1	x	x
COc1c(Cl)c(=O)oc2ccc(Cl)cc12	1	1	1	x	-3	-2	x	x
COc1ccc(OC)c(C2C3=C(COC3=O)Nc3cc4c(cc32)OCO4)c1 (centres undefined)	-20	-1	-3	0	59	-3	7	18
COc1cccc(CNc2nc(NCC3CC3)nc3ccsc23)c1	10	-2	1	x	84*	0	41	41

Compound activity deposited in PubChem BioAssay by several laboratories.
